# Experiments:
# Assay type in all cases: functional
# [1] = tested on: Priestia megaterium; assay: Antibacterial activity against Bacillus megaterium NRRL 1353895 at 1 mg/ml after 24 hrs by agar diffusion test; details: NRRL 1353895, 24 h, read-out: DIZ
# Outline: (§1)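 Agar diffusion: wells in agar filled with […] DMSO solution of compound at various concentrations; diameter of clear zone around application point measured. Bacteria grown 24 h at 37 °C on nutrient agar. Compounds first screened at 50 mg/ml; those active then tested at lower concentrations. Bracketed value = lowest concentration (mg/ml) giving zone >11 mm, reported only if activity retained at ≤1.25 mg/ml.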
# [2] = tested on: Staphylococcus aureus; assay: Antibacterial activity against Staphylococcus aureus NRRL B 313 at 25 mg/ml after 24 hrs by agar diffusion test; details: NRRL B 313, 24 h, read-out: DIZ
# Outline: (§2)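 Agar diffusion: bacteria grown 24 h at 37 °C on nutrient agar. Wells in the agar are filled with […] of compound solution in DMSO at various concentrations. The diameter of the clear zone around the application point is measured. Bracketed values give the lowest concentration (mg/ml) that produces a zone >11 mm. A first screen is run at 50 mg/ml.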
# [3] = tested on: Micrococcus luteus; assay: Antibacterial activity against Sarcina lutea ATCC 9341 at 1 mg/ml after 24 hrs by agar diffusion test; details: ATCC 9341, 24 h, read-out: DIZ; outline: as §1
# [4] = tested on: Bacillus; assay: Antibacterial activity against Bacillus idosus B 241 at 5 mg/ml after 24 hrs by agar diffusion test; details: B 241, 24 h, read-out: DIZ; outline: as §1
# [5] = tested on: Bacillus mycoides; assay: Antibacterial activity against Bacillus mycoides DSMZ 274 at 25 mg/ml after 24 hrs by agar diffusion test; details: DSMZ 274, 24 h, read-out: DIZ; outline: as §1
# [6] = tested on: Acinetobacter johnsonii; assay: Antibacterial activity against Acinetobacter johnsonii ATCC 17909 at 25 mg/ml after 24 hrs by agar diffusion test; details: ATCC 17909, 24 h, read-out: DIZ; outline: as §1
# [7] = tested on: Bacillus subtilis; assay: Antibacterial activity against Bacillus subtilis ATCC 6633 at 5 mg/ml after 24 hrs by agar diffusion test; details: ATCC 6633, 24 h, read-out: DIZ
# Outline: (§3)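 Agar diffusion: bacteria grown 24 h at 37 °C on nutrient agar; wells cut in the seeded agar are filled with compound solution in DMSO. Read-out is the diameter of the clear zone around the application point.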
# [8] = tested on: Priestia megaterium; assay: Antibacterial activity against Bacillus megaterium NRRL 1353895 at 25 mg/ml after 24 hrs by agar diffusion test; details: NRRL 1353895, 24 h, read-out: DIZ; outline: as §1
# [9] = tested on: Escherichia coli; assay: Antibacterial activity against Escherichia coli ATCC 8739 at 25 mg/ml after 24 hrs by agar diffusion test; details: ATCC 8739, 24 h, read-out: DIZ; outline: as §1
# [10] = tested on: Bacillus subtilis; assay: Antibacterial activity against Bacillus subtilis ATCC 6633 at 1 mg/ml after 24 hrs by agar diffusion test; details: ATCC 6633, 24 h, read-out: DIZ; outline: as §1
# [11] = tested on: Bacillus mycoides; assay: Antibacterial activity against Bacillus mycoides DSMZ 274 at 5 mg/ml after 24 hrs by agar diffusion test; details: DSMZ 274, 24 h, read-out: DIZ; outline: as §1
# [12] = tested on: Bacillus; assay: Antibacterial activity against Bacillus idosus B 241 at 1 mg/ml after 24 hrs by agar diffusion test; details: B 241, 24 h, read-out: DIZ; outline: as §1
# [13] = tested on: Staphylococcus aureus; assay: Antibacterial activity against Staphylococcus aureus NRRL B 313 at 5 mg/ml after 24 hrs by agar diffusion test; details: NRRL B 313, 24 h, read-out: DIZ; outline: as §2
# [14] = tested on: Bacillus cereus; assay: Antibacterial activity against Bacillus cereus ATCC 11778 at 5 mg/ml after 24 hrs by agar diffusion test; details: ATCC 11778, 24 h, read-out: DIZ; outline: as §1
# [15] = tested on: Acinetobacter johnsonii; assay: Antibacterial activity against Acinetobacter johnsonii ATCC 17909 at 1 mg/ml after 24 hrs by agar diffusion test; details: ATCC 17909, 24 h, read-out: DIZ; outline: as §1
# [16] = tested on: Micrococcus luteus; assay: Antibacterial activity against Micrococcus luteus ATCC 9631 at 5 mg/ml after 24 hrs by agar diffusion test; details: ATCC 9631, 24 h, read-out: DIZ; outline: as §1
# [17] = tested on: Micrococcus luteus; assay: Antibacterial activity against Micrococcus luteus ATCC 9631 at 1 mg/ml after 24 hrs by agar diffusion test; details: ATCC 9631, 24 h, read-out: DIZ; outline: as §1
# [18] = tested on: Micrococcus luteus; assay: Antibacterial activity against Micrococcus luteus ATCC 9631 at 25 mg/ml after 24 hrs by agar diffusion test; details: ATCC 9631, 24 h, read-out: DIZ; outline: as §1
# [19] = tested on: Micrococcus luteus; assay: Antibacterial activity against Sarcina lutea ATCC 9341 at 5 mg/ml after 24 hrs by agar diffusion test; details: ATCC 9341, 24 h, read-out: DIZ; outline: as §2
# [20] = tested on: Escherichia coli; assay: Antibacterial activity against Escherichia coli ATCC 8739 at 5 mg/ml after 24 hrs by agar diffusion test; details: ATCC 8739, 24 h, read-out: DIZ; outline: as §1
# [21] = tested on: Staphylococcus aureus; assay: Antibacterial activity against Staphylococcus aureus NRRL B 313 at 1 mg/ml after 24 hrs by agar diffusion test; details: NRRL B 313, 24 h, read-out: DIZ; outline: as §3
# [22] = tested on: Bacillus mycoides; assay: Antibacterial activity against Bacillus mycoides DSMZ 274 at 1 mg/ml after 24 hrs by agar diffusion test; details: DSMZ 274, 24 h, read-out: DIZ; outline: as §1
# [23] = tested on: Escherichia coli; assay: Antibacterial activity against Escherichia coli ATCC 8739 at 1 mg/ml after 24 hrs by agar diffusion test; details: ATCC 8739, 24 h, read-out: DIZ; outline: as §1
# [24] = tested on: Acinetobacter johnsonii; assay: Antibacterial activity against Acinetobacter johnsonii ATCC 17909 at 5 mg/ml after 24 hrs by agar diffusion test; details: ATCC 17909, 24 h, read-out: DIZ; outline: as §1
# [25] = tested on: Bacillus cereus; assay: Antibacterial activity against Bacillus cereus ATCC 11778 at 25 mg/ml after 24 hrs by agar diffusion test; details: ATCC 11778, 24 h, read-out: DIZ; outline: as §1
# [26] = tested on: Bacillus; assay: Antibacterial activity against Bacillus idosus B 241 at 25 mg/ml after 24 hrs by agar diffusion test; details: B 241, 24 h, read-out: DIZ; outline: as §1
# [27] = tested on: Priestia megaterium; assay: Antibacterial activity against Bacillus megaterium NRRL 1353895 at 5 mg/ml after 24 hrs by agar diffusion test; details: NRRL 1353895, 24 h, read-out: DIZ; outline: as §1
# [28] = tested on: Bacillus cereus; assay: Antibacterial activity against Bacillus cereus ATCC 11778 at 1 mg/ml after 24 hrs by agar diffusion test; details: ATCC 11778, 24 h, read-out: DIZ; outline: as §1
# [29] = tested on: Bacillus subtilis; assay: Antibacterial activity against Bacillus subtilis ATCC 6633 at 25 mg/ml after 24 hrs by agar diffusion test; details: ATCC 6633, 24 h, read-out: DIZ; outline: as §1
# [30] = tested on: Micrococcus luteus; assay: Antibacterial activity against Sarcina lutea ATCC 9341 at 25 mg/ml after 24 hrs by agar diffusion test; details: ATCC 9341, 24 h, read-out: DIZ; outline: as §2
smiles,measurement,setting,value
CN[C@@H]1[C@H](O[C@H]2[C@H](O[C@H]3[C@H](O)[C@@H](O)[C@H](N=C(N)N)[C@@H](O)[C@@H]3N=C(N)N)O[C@@H](C)[C@]2(O)C=O)O[C@@H](CO)[C@H](O)[C@H]1O [STREPTOMYCIN],zone of inhibition at 1000 µg/mL,[1],20 mm
same,zone of inhibition at 25000 µg/mL,[2],32 mm
same,zone of inhibition at 1000 µg/mL,[3],19 mm
same,zone of inhibition at 5000 µg/mL,[4],27 mm
same,zone of inhibition at 25000 µg/mL,[5],35 mm
same,zone of inhibition at 25000 µg/mL,[6],30 mm
same,zone of inhibition at 5000 µg/mL,[7],30 mm
same,zone of inhibition at 25000 µg/mL,[8],30 mm
same,zone of inhibition at 25000 µg/mL,[9],35 mm
same,zone of inhibition at 1000 µg/mL,[10],25 mm
same,zone of inhibition at 5000 µg/mL,[11],30 mm
same,zone of inhibition at 1000 µg/mL,[12],21 mm
same,zone of inhibition at 5000 µg/mL,[13],26 mm
same,zone of inhibition at 5000 µg/mL,[14],28 mm
same,zone of inhibition at 1000 µg/mL,[15],20 mm
same,zone of inhibition at 5000 µg/mL,[16],25 mm
same,zone of inhibition at 1000 µg/mL,[17],20 mm
same,zone of inhibition at 25000 µg/mL,[18],30 mm
same,zone of inhibition at 5000 µg/mL,[19],22 mm
same,zone of inhibition at 5000 µg/mL,[20],26 mm
same,zone of inhibition at 1000 µg/mL,[21],20 mm
same,zone of inhibition at 1000 µg/mL,[22],25 mm
same,zone of inhibition at 1000 µg/mL,[23],23 mm
same,zone of inhibition at 5000 µg/mL,[24],24 mm
same,zone of inhibition at 25000 µg/mL,[25],30 mm
same,zone of inhibition at 25000 µg/mL,[26],30 mm
same,zone of inhibition at 5000 µg/mL,[27],25 mm
same,zone of inhibition at 1000 µg/mL,[28],23 mm
same,zone of inhibition at 25000 µg/mL,[29],35 mm
same,zone of inhibition at 25000 µg/mL,[30],27 mm
